pIC50: −log10 of the molar value. Blank lines part the entries; values can stand above or below the molecule they belong to.
Tests used:
K562 = assay: Antiproliferative activity against human K562 cells after 72 hrs by MTT assay; format: functional, cell-based; details: K562, 72 h
Procedure, shortened: (§1)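 Cells preincubated 24 h at 37 °C, 5% CO₂. Compounds added at several concentrations in medium with 0.1% DMSO for 72 h. MTT (5 mg/mL in PBS) then added for 4 h, and optical density read at 490 nm. IC50 taken from dose-response curves; mean ± SD of at least three independent experiments.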

[1] = Drug resistance index, ratio of IC50 for VCR-resistant human K562/VCR cells to IC50 for human K562 cells; format: functional
K562/VCR = assay: Antiproliferative activity against human VCR-resistant K562/VCR cells after 72 hrs by MTT assay; format: functional, cell-based; procedure, shortened: as §1
H22 (Mus musculus) [2] = assay: Antiproliferative activity against mouse H22 cells after 72 hrs by MTT assay; details: H22, 72 h
KB = assay: Antiproliferative activity against human KB cells after 72 hrs by MTT assay; format: functional, cell-based; procedure, shortened: as §1
MDA-MB-231 = assay: Antiproliferative activity against human MDA-MB-231 cells after 72 hrs by MTT assay; format: functional, cell-based; details: MDA-MB-231, 72 h; procedure, shortened: as §1
HepG2 = assay: Antiproliferative activity against human HepG2 cells after 72 hrs by MTT assay; format: functional, cell-based; details: HepG2, 72 h; procedure, shortened: as §1
L02 = assay: Antiproliferative activity against human LO2 cells after 72 hrs by MTT assay; format: cell-based; details: L02, 72 h; procedure, shortened: as §1
HCT-8 = assay: Antiproliferative activity against human HCT8 cells after 72 hrs by MTT assay; format: functional, cell-based; details: HCT-8, 72 h; procedure, shortened: as §1
H22 (Mus musculus) [3] = assay: Antitumor activity against mouse H22 cells xenografted in ICR mouse assessed as reduction in tumor weight at 20 mg/kg/day, iv for 21 days relative to control; set-up: scale not given: the % may be the effect or the level left
[4] = Antiproliferative activity against human taxol-resistant HCT8/T cells after 72 hrs by MTT assay; format: functional; details: HCT-8, 72 h; procedure, shortened: as §1
A549/TR = assay: Antiproliferative activity against human taxol-resistant A549/TR cells after 72 hrs by MTT assay; format: functional, cell-based; procedure, shortened: as §1
A549 = assay: Antiproliferative activity against human A549 cells after 72 hrs by MTT assay; format: functional, cell-based; details: A549, 72 h; procedure, shortened: as §1
Bel-7402 = assay: Antiproliferative activity against human Bel7402 cells after 72 hrs by MTT assay; format: functional, cell-based; details: Bel-7402, 72 h; procedure, shortened: as §1
[5] = Antiproliferative activity against human ADR-resistant Bel7402/ADR cells after 72 hrs by MTT assay; format: functional; details: Bel-7402, 72 h; procedure, shortened: as §1
H22 (Mus musculus) [6] = assay: Antitumor activity against mouse H22 cells xenografted in ICR mouse assessed as reduction in tumor weight at 6 mg/kg, iv administered every 2 days for 21 days relative to control; set-up: scale not given: the % may be the effect or the level left
[7] = Toxicity in ICR mouse xenografted with […] cells assessed as body weight loss at 6 mg/kg, iv administered every 2 days for 21 days; format: organism-based; details: in vivo
Procedure, shortened: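 Five-week-old male ICR mice inoculated subcutaneously in the right flank with 1×10^6 H22 cells. Randomised after one day into groups of eight. Dosed intravenously every 2 days for three weeks. Tumour volume and body weight recorded every 2 days. Tumours then excised and weighed; inhibition (%) = (1 − mean treated tumour weight / mean control tumour weight) × 100.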

[8] = Drug resistance index, ratio of IC50 for taxol-resistant human A549/TR cells to IC50 for human A549 cells; format: functional
Procedure, shortened: (§2)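 Resistant and parental sensitive lines exposed to a range of compound concentrations in medium with 0.1% DMSO for 72 h at 37 °C, 5% CO2, after 24 h pre-culture. MTT added for 4 h, absorbance read at 490 nm. IC50 from dose-response curves, at least three independent experiments. DRI = IC50 resistant / IC50 parental.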

[9] = Drug resistance index, ratio of IC50 for taxol-resistant human HCT8/T cells to IC50 for human HCT8 cells; format: functional; procedure, shortened: as §2
Tubulin (Sus scrofa) [10] = biological target: T1, Tubulin (Sus scrofa) (UniProt P02554+P02550); assay: Inhibition of [3H]-colchicine binding to biotinylated porcine tubulin at 1 uM after 2 hrs by SPA relative to control; format: protein assay
Procedure, shortened: (§3)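 Scintillation proximity assay: 0.08 μM [3H]colchicine incubated with biotinylated porcine tubulin (0.5 μg) and test compound for 2 h at 37 °C in 80 mM PIPES pH 6.8, 1 mM EGTA, 10% glycerol, 1 mM MgCl2, 1 mM GTP. Streptavidin SPA beads then added, and bound radioactivity counted by scintillation counter.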

Tubulin (Sus scrofa) [11] = biological target: T1, Tubulin (Sus scrofa); assay: Inhibition of [3H]-colchicine binding to biotinylated porcine tubulin at 5 uM after 2 hrs by SPA relative to control; format: protein assay; procedure, shortened: as §3
Tubulin = Tubulin (Sus scrofa, UniProt P02554+P02550); assay: Inhibition of porcine brain tubulin polymerization preincubated for 30 mins and measured every 2 mins for 60 mins by spectrophotometric analysis
[12] = Drug resistance index, ratio of IC50 for ADR-resistant human Bel7402/ADR cells to IC50 for human Bel7402 cells; format: functional; procedure, shortened: as §2

T1 sequence (P02550 whole entry, looked up): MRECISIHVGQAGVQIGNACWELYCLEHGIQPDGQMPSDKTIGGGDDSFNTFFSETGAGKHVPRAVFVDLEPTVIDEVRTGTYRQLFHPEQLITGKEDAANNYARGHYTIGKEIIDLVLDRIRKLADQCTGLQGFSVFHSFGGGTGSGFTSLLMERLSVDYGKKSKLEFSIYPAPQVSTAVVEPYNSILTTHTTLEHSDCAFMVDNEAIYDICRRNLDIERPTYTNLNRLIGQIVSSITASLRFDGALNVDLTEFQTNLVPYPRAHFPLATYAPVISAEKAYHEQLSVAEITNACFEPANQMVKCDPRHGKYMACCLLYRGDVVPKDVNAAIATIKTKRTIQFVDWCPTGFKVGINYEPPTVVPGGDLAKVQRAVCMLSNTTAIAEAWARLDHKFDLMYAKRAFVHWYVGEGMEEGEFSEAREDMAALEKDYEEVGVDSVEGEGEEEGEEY
T1 sequence (P02554 whole entry, looked up): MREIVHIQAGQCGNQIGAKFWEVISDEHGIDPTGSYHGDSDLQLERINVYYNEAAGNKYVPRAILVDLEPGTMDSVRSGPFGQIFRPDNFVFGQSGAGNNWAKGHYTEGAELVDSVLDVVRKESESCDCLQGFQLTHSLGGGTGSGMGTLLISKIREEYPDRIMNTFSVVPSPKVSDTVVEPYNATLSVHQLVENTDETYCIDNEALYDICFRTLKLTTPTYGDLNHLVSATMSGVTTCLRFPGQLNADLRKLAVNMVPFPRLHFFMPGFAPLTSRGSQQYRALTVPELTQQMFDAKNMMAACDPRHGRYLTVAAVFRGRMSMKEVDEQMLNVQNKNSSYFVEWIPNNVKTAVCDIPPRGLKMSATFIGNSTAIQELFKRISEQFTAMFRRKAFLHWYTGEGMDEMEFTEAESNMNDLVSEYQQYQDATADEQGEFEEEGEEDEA

pIC50 (K562): 6.35
SMILES: C=C(c1ccc2c(ccn2C)c1)c1cc(C(F)(F)F)nc2ccccc12

pIC50 (K562): 7.68
pIC50 (K562/VCR): 5.30
SMILES: CC[C@]1(O)C[C@H]2CN(CCc3c([nH]c4ccccc34)[C@@](C(=O)OC)(c3cc4c(cc3OC)N(C=O)[C@H]3[C@@](O)(C(=O)OC)[C@H](OC(C)=O)[C@]5(CC)C=CCN6CC[C@]43[C@@H]65)C2)C1 [VINCRISTINE]
Ratio IC50 [1]: 241

pIC50 (K562): 6.54
SMILES: COc1ccc2c(ccn2C(=O)c2cc(C)nc3ccccc23)c1N

pIC50 (K562): < 6.00
SMILES: C=C(c1cc(C)nc2ccccc12)c1c[nH]c2cc(OC)ccc12

pIC50 (K562): 7.34
pIC50 (KB): 7.08
pIC50 (MDA-MB-231): 6.95
pIC50 (HepG2): 7.28
pIC50 (HCT-8): 6.99
SMILES: C=C(c1ccc2c(ccn2C)c1)c1cc(OC)nc2ccccc12
pIC50 (H22 (Mus musculus) [2]): 6.98
pIC50 (L02): 6.71

pIC50 (K562): < 6.00
SMILES: C=C(c1cc(C)nc2ccccc12)c1cccc2[nH]ccc12

pIC50 (K562): 7.51
SMILES: C=C(c1ccc2c(ccn2CC)c1)c1cc(C)nc2ccccc12

SMILES: COc1ccc(/C=C\c2cc(OC)c(OC)c(OC)c2)cc1O [COMBRETASTATIN A4]
pIC50 (H22 (Mus musculus) [2]): 8.00
Activity (H22 (Mus musculus) [3]): 51%
pIC50 (K562): 8.15
pIC50 [4]: 7.06
pIC50 (A549/TR): 6.76
pIC50 (A549): 8.05
pIC50 (MDA-MB-231): 7.96
pIC50 (HepG2): 8.05
pIC50 (Bel-7402): 7.96
pIC50 (L02): 7.34
pIC50 [5]: 7.24
pIC50 (K562/VCR): 7.24
pIC50 (HCT-8): 7.96

pIC50 (K562): < 6.00
SMILES: Cc1cc(C(C)c2cccc3c2ccn3C)c2ccccc2n1 (centres undefined)

pIC50 (A549/TR): 5.74
pIC50 (A549): 7.74
pIC50 (HCT-8): 7.55
SMILES: CC(=O)O[C@H]1C(=O)[C@@]2(C)[C@H]([C@H](OC(=O)c3ccccc3)[C@]3(O)C[C@H](OC(=O)[C@H](O)[C@@H](NC(=O)c4ccccc4)c4ccccc4)C(C)=C1C3(C)C)[C@]1(OC(C)=O)CO[C@@H]1C[C@@H]2O [PACLITAXEL]
Activity (H22 (Mus musculus) [6]): 72.7%
Activity [7]: Toxic
pIC50 [4]: 5.59
Ratio IC50 [8]: 101.6
Ratio IC50 [9]: 92.5

pIC50 (K562): < 6.00
SMILES: COc1ccc2c(C(C)c3cc(C)nc4ccccc34)c[nH]c2c1 (centres undefined)

pIC50 (K562): 6.82
SMILES: C=C(c1ccc2c(ccn2CF)c1)c1cc(C)nc2ccccc12

pIC50 (K562): 7.10
SMILES: COc1ccc2c(ccn2-c2cc(C)nc3ccccc23)c1N

pIC50 (K562): < 6.00
SMILES: C=C(c1cc(C)nc2ccccc12)c1cccc2c1ccn2C

pIC50 (K562): 7.43
pIC50 (KB): 6.96
pIC50 (MDA-MB-231): 6.99
pIC50 (HepG2): 7.00
pIC50 (HCT-8): 7.02
SMILES: Cc1cc(C(C)c2ccc3c(ccn3C)c2)c2ccccc2n1 (centres undefined)
pIC50 (H22 (Mus musculus) [2]): 6.92
pIC50 (L02): 6.67

pIC50 (K562): 8.30
pIC50 (KB): 8.10
pIC50 (MDA-MB-231): 7.57
pIC50 (HepG2): 7.70
pIC50 (HCT-8): 8.00
SMILES: C=C(c1ccc2c(ccn2C)c1)c1cc(NC)nc2ccccc12
pIC50 (H22 (Mus musculus) [2]): 7.60
pIC50 (L02): 7.07

pIC50 (K562): 6.55
SMILES: C=C(c1ccc2c(ccn2C)c1)c1cc(C(N)=O)nc2ccccc12

pIC50 (K562): 6.97
SMILES: C=C(c1cc(C)nc2ccccc12)c1cn(C)c2cc(OC)ccc12

pIC50 (K562): 7.05
SMILES: C=C(c1ccc2c(ccn2C)c1)c1ccnc2ccccc12

pIC50 (K562): 6.77
SMILES: C=C(c1ccc2c(ccn2C)c1)c1cc(N(C)C)nc2ccccc12

SMILES: C=C(c1ccc2c(ccn2C)c1)c1cc(C)nc2ccccc12
inhibition (Tubulin (Sus scrofa) [10]): 78.4%
inhibition (Tubulin (Sus scrofa) [11]): 89.4%
IC50 (Tubulin): 2540 nM

pIC50 (K562): < 6.00
SMILES: COc1ccc2c(ccn2C(=O)c2cc(C)nc3ccccc23)c1

pIC50 (K562): 6.75
SMILES: C=C(c1ccc2c(ccn2C(C)=O)c1)c1cc(C)nc2ccccc12

pIC50 (K562): 6.92
pIC50 (KB): 6.43
pIC50 (MDA-MB-231): 6.69
pIC50 (HepG2): 6.42
pIC50 (HCT-8): 6.39
SMILES: C=C(c1ccc2[nH]ccc2c1)c1cc(C)nc2ccccc12
pIC50 (H22 (Mus musculus) [2]): 6.74
pIC50 (L02): 6.06

pIC50 (K562): < 6.00
SMILES: C=C(c1ccc2c(ccn2C(=O)OC(C)(C)C)c1)c1cc(C)nc2ccccc12

pIC50 (K562): 7.03
SMILES: C=C(c1ccc2c(ccn2C)c1)c1cc(C=O)nc2ccccc12

SMILES: COc1ccc(/C=C\c2cc(OC)c(OC)c(OC)c2)cc1OP(=O)([O-])[O-].[Na+].[Na+] [FOSBRETABULIN DISODIUM]
Activity (H22 (Mus musculus) [3]): 62.7%

pIC50 (K562): < 6.00
SMILES: COc1ccc2c(ccn2-c2cc(C)nc3ccccc23)c1

pIC50 (Bel-7402): 6.56
SMILES: COc1cccc2c1C(=O)c1c(O)c3c(c(O)c1C2=O)C[C@@](O)(C(=O)CO)C[C@@H]3O[C@H]1C[C@H](N)[C@H](O)[C@H](C)O1.Cl [DOXORUBICIN HYDROCHLORIDE]
Ratio IC50 [12]: 6.3
pIC50 [5]: 5.76

pIC50 (K562): 6.91
SMILES: C=C(c1ccc2c(ccn2C)c1)c1cc(CO)nc2ccccc12
